Laboratory results as given in ChEMBL document CHEMBL3414458, “Discovery of novel 2,5-dioxoimidazolidine-based P2X(7) receptor antagonists as constrained analogues of KN62” (J Med Chem, 2015).
The source made the active and inactive calls. The rule behind the calls is not given here.

How the values were obtained:
[1] = biological target: T1, P2X purinoceptor 3 (Homo sapiens) (UniProt P56373); assay: Antagonist activity at recombinant human P2X3 receptor overexpressed in Xenopus oocytes assessed as inhibition of ATP-induced ion current at 10 uM preincubated for 20 mins followed by ATP induction by two-electrode voltage clamping method relative to control; type: cell-based
T1 sequence (whole entry): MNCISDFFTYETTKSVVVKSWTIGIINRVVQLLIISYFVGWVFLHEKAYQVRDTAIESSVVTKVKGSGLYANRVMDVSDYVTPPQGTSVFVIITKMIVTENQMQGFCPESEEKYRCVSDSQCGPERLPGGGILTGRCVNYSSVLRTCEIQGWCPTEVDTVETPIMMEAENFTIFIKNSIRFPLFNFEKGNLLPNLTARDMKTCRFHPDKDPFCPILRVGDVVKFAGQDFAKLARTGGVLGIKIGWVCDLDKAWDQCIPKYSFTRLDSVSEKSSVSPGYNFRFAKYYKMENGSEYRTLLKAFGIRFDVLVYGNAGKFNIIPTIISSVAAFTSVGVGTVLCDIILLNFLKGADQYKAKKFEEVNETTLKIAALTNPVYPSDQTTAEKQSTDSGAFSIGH
Procedure, shortened: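 Xenopus oocytes were microinjected with capped cRNA for human P2X3. Two-electrode voltage clamp recorded ion current evoked by 2 µM ATP. Test compound at 10 µM was scored as percent reduction of the ATP-induced current.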

[2] = biological target: T2, P2X purinoceptor 7 (Mus musculus) (UniProt Q9Z1M0); assay: Antagonist activity at P2X7 receptor in LPS-primed mouse J774.A1 cells assessed as inhibition of ATP-induced IL-1beta release after 30 mins by ELISA; type: cell-based
T2 sequence (whole entry): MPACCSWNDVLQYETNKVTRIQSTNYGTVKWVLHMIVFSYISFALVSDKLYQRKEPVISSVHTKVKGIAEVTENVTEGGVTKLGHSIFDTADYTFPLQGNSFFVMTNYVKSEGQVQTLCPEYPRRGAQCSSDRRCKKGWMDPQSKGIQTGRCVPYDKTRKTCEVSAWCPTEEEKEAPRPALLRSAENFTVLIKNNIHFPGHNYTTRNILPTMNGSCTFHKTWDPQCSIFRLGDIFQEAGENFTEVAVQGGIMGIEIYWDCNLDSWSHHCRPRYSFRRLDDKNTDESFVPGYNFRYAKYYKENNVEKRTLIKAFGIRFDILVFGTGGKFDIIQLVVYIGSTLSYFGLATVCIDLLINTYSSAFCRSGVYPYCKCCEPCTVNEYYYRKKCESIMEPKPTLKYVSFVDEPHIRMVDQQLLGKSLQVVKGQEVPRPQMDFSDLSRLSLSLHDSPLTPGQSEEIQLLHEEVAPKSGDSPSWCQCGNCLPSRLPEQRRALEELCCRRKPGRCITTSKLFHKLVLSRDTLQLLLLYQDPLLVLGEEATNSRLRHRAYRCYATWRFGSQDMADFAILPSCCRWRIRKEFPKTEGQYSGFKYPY
Procedure, shortened: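 J774.A1 mouse cells stimulated with 5 mM ATP; IL-1β release measured, with IC50 taken from concentration-response data.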

[3] = biological target: T3, P2X purinoceptor 7 (Rattus norvegicus) (UniProt Q64663); assay: Antagonist activity at P2X7 receptor in neuropathic rat dorsal horn assessed as inhibition of long term potentiation-induced neropathic pain at 20 uM relative to control; conditions: Dorsal horn of spinal cord
T3 sequence (whole entry): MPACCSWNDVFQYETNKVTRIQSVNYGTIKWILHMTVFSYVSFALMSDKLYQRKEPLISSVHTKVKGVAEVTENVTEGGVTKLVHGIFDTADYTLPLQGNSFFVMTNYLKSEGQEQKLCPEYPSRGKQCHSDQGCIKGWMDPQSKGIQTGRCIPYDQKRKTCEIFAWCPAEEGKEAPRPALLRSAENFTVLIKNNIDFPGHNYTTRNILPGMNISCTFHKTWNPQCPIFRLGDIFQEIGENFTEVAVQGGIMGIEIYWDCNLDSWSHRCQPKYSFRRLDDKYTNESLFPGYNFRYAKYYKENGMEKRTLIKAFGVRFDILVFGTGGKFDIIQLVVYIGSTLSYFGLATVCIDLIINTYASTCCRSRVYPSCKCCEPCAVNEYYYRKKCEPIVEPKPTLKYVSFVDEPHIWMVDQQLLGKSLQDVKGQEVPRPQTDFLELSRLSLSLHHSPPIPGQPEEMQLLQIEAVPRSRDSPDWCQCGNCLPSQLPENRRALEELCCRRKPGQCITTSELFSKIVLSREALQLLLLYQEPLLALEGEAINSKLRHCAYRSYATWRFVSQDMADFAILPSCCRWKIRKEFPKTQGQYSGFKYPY
Procedure, shortened: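 Ex vivo spinal cord preparation: LTP-induced pain signalling recorded in the dorsal horn of neuropathic rats. Pregabalin served as the positive control.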

Mus musculus [4] = assay: Antiarthritic activity in CII-induced DBA/1J mouse arthritic model assessed as decrease in fibrosis at 50 mg/kg, ip measured 10 days post second CII booster by Hematoxylin and eosin staining relative to CII-treated control; type: functional, organism-based; set-up: dose 50 mg/kg
Procedure, shortened: (§1)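 Mouse type II collagen-induced arthritis; 50 mg/kg dosed by injection. Ankle histology was scored as cumulative arthritis injury scores against the vehicle-treated CII group.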

Mus musculus [5] = assay: Antiarthritic activity in CII-induced DBA/1J mouse arthritic model assessed as decrease in periarticular erosion at 50 mg/kg, ip measured 10 days post second CII booster by Hematoxylin and eosin staining relative to CII-treated control; type: functional, organism-based; set-up: dose 50 mg/kg; procedure, shortened: as §1
[6] = biological target: T4, P2X purinoceptor 7 (Homo sapiens) (UniProt Q99572); assay: Competitive antagonist activity at recombinant human P2X7 receptor expressed in HEK293 cells assessed as inhibition of BzATP-induced intracellular ethidium bromide uptake at 0.1 to 1 uM after 2 hrs by fluorescence assay in presence of BzATP; type: cell-based
T4 sequence (whole entry): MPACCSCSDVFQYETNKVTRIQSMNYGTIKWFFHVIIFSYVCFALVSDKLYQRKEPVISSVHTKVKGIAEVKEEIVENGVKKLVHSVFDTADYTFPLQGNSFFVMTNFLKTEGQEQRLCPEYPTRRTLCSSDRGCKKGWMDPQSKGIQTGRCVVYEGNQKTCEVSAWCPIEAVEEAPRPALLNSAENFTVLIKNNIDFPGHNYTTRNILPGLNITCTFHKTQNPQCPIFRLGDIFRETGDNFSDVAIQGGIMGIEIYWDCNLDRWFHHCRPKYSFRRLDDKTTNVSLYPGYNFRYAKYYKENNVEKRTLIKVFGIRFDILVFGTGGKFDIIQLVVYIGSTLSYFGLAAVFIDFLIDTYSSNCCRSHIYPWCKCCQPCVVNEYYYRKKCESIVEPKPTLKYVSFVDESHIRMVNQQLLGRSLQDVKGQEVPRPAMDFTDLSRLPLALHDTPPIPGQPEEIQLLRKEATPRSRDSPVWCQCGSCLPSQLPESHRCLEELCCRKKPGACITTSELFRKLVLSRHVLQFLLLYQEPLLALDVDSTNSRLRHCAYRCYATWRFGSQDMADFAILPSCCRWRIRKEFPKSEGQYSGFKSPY
Procedure, shortened: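 HEK293 cells stably expressing recombinant human P2X7 were stimulated with BzATP, and ethidium ion accumulation was read as the measure of pore activity.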

inhibition [1]: 5.05%
inhibition [2]: Dose-dependent effect
inhibition [3]: 76%
inhibition [6]: Active
Structure (SMILES): O=C1NC(=O)N(C2CCN(C(=O)c3ccc(Cl)c(C(F)(F)F)c3)CC2)C1Cc1ccc(OS(=O)(=O)c2cccc3cnccc23)cc1 (racemic)
Activity (Mus musculus [4]): Active
Activity (Mus musculus [5]): Active
